In ChEMBL document CHEMBL1649302, “New small-molecule inhibitor class targeting human immunodeficiency virus type 1 virion maturation” (Antimicrob Agents Chemother, 2009) one finds selectivity ratio, EC50 and inhibition data, which are given here for one molecule.

The term EC50 denotes the concentration giving half of the maximal effect.

Activity calls are given as the source filed them. The calls are words filed in the database; no cut-off is given here.

Data set [1] in a line: Therapeutic index, ratio of CC50 for human MT2 cells to EC50 for HIV1 NL4-3 infected in human MT2 cells. The data set is classed as cell-based. The settings on record: read-out: TI. The method, boiled down:
(§1)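 TI was the mean CC50 (XTT, uninfected MT-2) divided by the mean EC50, determined for each cell line in each experiment.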

Data set [2] is described as follows: Therapeutic index, ratio of CC50 for human MT2 cells to EC50 for HIV1 3B infected in human MT2 cells. The settings on record: read-out: TI. Type of data set: cell-based. An outline of the steps: as §1
Data set [3] deals with Human immunodeficiency virus 1. Nature of the data set: Antiviral activity against HIV1 RF infected in human CEM-SS cells assessed as protection against virus-induced cytopathogenicity after 6 days by XTT assay. Type of data set: functional, organism-based. Conditions: Human immunodeficiency virus 1, RF, 144 h. An outline of the steps:
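Host cells were infected with NL4-3 or IIIB (MOI 0.08) or RF (MOI 0.025–0.819) and seeded at 2 × 10⁴/well onto half-log compound dilutions. After 6 days, XTT/PMS was added for 4 h and formazan was read at 450 nm. EC50 was the concentration giving 50% of the formazan of uninfected, compound-free cells.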
Background: Protection from cytopathic effect is a common read-out in antiviral testing.

Data set [4] can be described thus: Therapeutic index, ratio of CC50 for human MT2 cells to EC50 for HIV1 92HT594 infected in human MT2 cells. The data set is classed as cell-based. The settings on record: read-out: TI. An outline of the steps:
as §1

Data set [5] concerns Human immunodeficiency virus 1. Nature of the data set: Antiviral activity against HIV1 harboring capsid I201V mutant protein assessed as inhibition of virion maturation-associated CA/SP1 processing. Type of data set: functional, organism-based. An outline of the steps:
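HEK 293 cells were transfected with pNL4-3 CAI201V, pNL4-3 or mock, with or without compound at various concentrations, and supernatants collected 72 h later. Supernatants were clarified at 200 × g, and virions pelleted through a 20% sucrose–PBS cushion (20,000 × g, 3 h, 4°C) and lysed. Proteins were run on 4–12% Bis-Tris/MOPS gels and immunoblotted with anti-p24 (1:1,000) to detect CA/SP1 p25 versus p24.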

Data set [6] in a line: Therapeutic index, ratio of CC50 for human PBMC to EC50 for HIV1 92BR017 infected in human PBMC. The settings on record: read-out: TI. The method, boiled down: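 Frozen PHA-stimulated (1.5 μg/ml, 3 days) buffy-coat PBMCs pooled from three or four seronegative donors. Infected with a TCID50-based virus input per 10⁶ cells for 1 h at 37°C, then pelleted and resuspended in 10 ng/ml IL-2. Plated at 4 × 10⁵ cells/ml on compound dilutions for 7 days at 37°C. Supernatant RT measured by Quan-T-RT. TI is mean CC50 divided by mean EC50.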

Data set [7] can be described thus: Therapeutic index, ratio of CC50 for human PBMC to EC50 for HIV1 92BR030 infected in human PBMC. Conditions: read-out: TI. An outline of the steps: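 PHA-stimulated (4 μg/ml, 48 to 72 h) PBMCs pooled from at least two seronegative donors, kept with 20 U/ml IL-2, plated at 5 × 10⁴ cells/well. Infected with clinical isolate (final MOI ≅0.1) alongside nine compound concentrations in triplicate wells, 7 days. Supernatant reverse transcriptase activity measured. TI is mean PBMC CC50 divided by mean EC50.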

Consider `CC(C)(C)c1ccc(C(Cn2cccc(C(F)(F)F)c2=O)NC2Cc3ccccc3C2)cc1` (configuration not stated), for which the selectivity ratio in data set [1] was 53; in data set [2], 1120; in data set [4] it was 79; in data set [6], 142; in data set [7], less than 1. Besides, the EC50 in data set [3] was greater than 20 µM. In addition, the inhibition entry in data set [5] was “inactive”.
